High-throughput results deposited in PubChem BioAssay by several laboratories.
A selection: hits, their analogues and other compounds. The true share with any hit is near 2.8%.
Mcl1 Noxa PPI: Mcl-1/Noxa interaction inhibition; inhibition, % at 21.7 µM; Q07820; TR-FRET Mcl-1/Noxa peptide binding, 2 h; 1.5% of 220,000 active;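 active = compounds that cut the protein-peptide binding signal by more than 50% relative to plate controls in a single-dose test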;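 note: His-tagged Mcl-1 with rhodamine Noxa BH3 peptide and terbium anti-His antibody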
Target sequence (Q07820 whole entry, looked up): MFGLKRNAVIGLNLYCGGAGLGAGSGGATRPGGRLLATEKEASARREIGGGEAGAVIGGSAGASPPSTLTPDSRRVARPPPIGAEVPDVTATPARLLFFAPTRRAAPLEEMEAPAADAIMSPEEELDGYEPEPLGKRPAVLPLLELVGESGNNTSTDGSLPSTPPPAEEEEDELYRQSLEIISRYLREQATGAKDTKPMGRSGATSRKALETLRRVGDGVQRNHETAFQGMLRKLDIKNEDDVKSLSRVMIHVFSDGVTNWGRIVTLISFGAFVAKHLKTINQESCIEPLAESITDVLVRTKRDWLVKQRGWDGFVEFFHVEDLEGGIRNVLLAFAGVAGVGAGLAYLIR
Arbovirus anti: blocks arbovirus infection. inhibition, % at 10 µM. AID 1251. 0.37% of 200,000 active. arbovirus infection cell-based antiviral screen; in the data active = inhibition above about 30%
Calb biofilm kill: mixtures killing C. albicans biofilm; C. albicans biofilm persisters + clotrimazole, fluorescence viability; primary screen in compound mixtures of four per well; inhibition, % at 7.6 µM; 0.02% of 120,000 active;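 active = inhibition above 30.3% in the primary screen of four-compound pools, then above 30% when the compound was retested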;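 note: compounds exposed to preformed 24 h biofilms for 48 h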
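Probe or stimulus – Clotrimazole 50 µg/mL co-treatment · System – C. albicans biofilms · Schedule – 24 h biofilm formation, then 48 h compound exposure, 37 °C · Evaluation – percent inhibition of biofilm viability · Technique – 2-h Alamar Blue fluorescence, 535/590 nm excitation/emission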
Mcl1 Bid PPI: Mcl-1/Bid interaction inhibition; inhibition, % at 21.7 µM; 0.97% of 220,000 active; TR-FRET Mcl-1/Bid-Dy647 peptide binding, 1536-well; Q07820; AID 1021;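 active = compounds that cut the binding signal by more than half at the single screening dose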;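 note: His-tagged Mcl-1 with europium anti-His antibody binding Bid BH3 peptide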
Bim-Mcl-1: human Bim-Mcl-1 interaction inhibition | Q07820 | Bead-based flow cytometry, Bim peptide-Mcl-1 binding | 0.1% of 190,000 active | inhibition, % at 10 µM | AID 1009; in the data active = inhibition above about 40%
Calpain2 inh: blocks pig calpain II enzyme activity; purified calpain II, fluorogenic peptide substrate, 30 min; inhibition, % at 16 µM; 0.37% of 220,000 active; AID 1236;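 active = inhibition above about 50%, limit read from the data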
Numbers stand for hits; 0 = inactive; - = not tested or not shown.

SMILES	Mcl1 Noxa PPI	Arbovirus anti	Calb biofilm kill	Mcl1 Bid PPI	Bim-Mcl-1	Calpain2 inh
Cc1ccc(S(=O)(=O)c2c(N)n(/N=C/c3ccco3)c3nc4ccccc4nc23)cc1	0	0	-	0	0	0
C#CCCCCCCC#CCN(C)C	0	0	0	55	0	0
O=C(c1cnccn1)N(Cc1cccs1)C1(C(=O)NC2CCCCC2)CCCCC1	0	0	0	0	54	0
CCCCOc1ccc(CSCCN=C(N)N)cc1	0	0	31	0	0	0
Nc1[nH]n(-c2ccccc2)c(=O)c1N=Nc1ccccc1	0	-	0	0	-	0
COC(=O)c1cnn(-c2ccc(Cl)cc2)c1/C=N/NC(N)=S	0	-	0	0	-	0
NS(=O)(=O)c1ccc(-c2ccc(/C=N/NC(=O)c3ccc([N+](=O)[O-])cc3)o2)cc1	0	-	0	0	-	0
CN(C)c1ccc(N/C(N)=N/c2nc(C(F)(F)F)cc(C(F)(F)F)n2)cc1	61	0	0	0	0	0
Cc1nc(Nc2ccccc2)sc1C(=O)c1ccccc1	0	-	0	0	-	51
Cc1ccc(C23CC4CC(CC(C(=O)N5CCOCC5)(C4)C2)C3)cc1	0	0	-	58	0	0
COc1cc(C(=O)Nc2sc(C)c(C)c2C(=O)O)cc(OC)c1OC	0	44	0	0	0	0
CN(C)S(=O)(=O)c1ccc(C(=O)NCCN2C(=O)S/C(=C\c3cccnc3)C2=O)cc1	0	0	0	0	0	0
COc1cc(-c2nnc(-c3ccc(S(=O)(=O)c4ccccc4)cc3)o2)cc(OC)c1OC	0	0	-	0	0	0
Cc1cccn2cc(CCNC(=O)c3cccs3)nc12	0	-	0	0	-	0
Cc1ccc(C)c(N2CCN(C(=O)C3CCCCN3S(=O)(=O)c3ccc(F)cc3)CC2)c1 (stereo not drawn)	0	0	-	0	0	57
O=C(O)c1ccc(-c2ccc(/C=N/Nc3ccc([N+](=O)[O-])cc3)o2)cc1	62	-	0	0	-	0
CC(=O)Nc1ccc(N=Cc2c(O)c(C(=O)Nc3ccccc3)cc3ccccc23)cc1	84	0	0	71	0	0
COC(=O)c1c(NC(=O)c2ccccc2N(C)S(=O)(=O)c2ccccc2)sc2c1CCCC2	0	0	0	0	0	0
COc1ccc(C(Nc2ccccn2)c2oc(CO)cc(=O)c2O)cc1 (stereo not drawn)	65	0	0	0	0	0
COc1ccc(NC(=O)CSc2ccc3ccccc3c2)cc1S(=O)(=O)N1CCCCC1	0	0	0	0	0	0
CCc1ccc(Nc2nnc(SCC(=O)Nc3sccc3C(N)=O)s2)cc1	53	0	0	0	0	0
COc1ccc(-c2csc(/C(C#N)=C\c3ccc(O)c([N+](=O)[O-])c3)n2)cc1OC	102.5	-	0	69.6	-	0
N#Cc1ccsc1NC(=O)CSc1ncnc2ccccc12	68	0	-	0	0	0
COc1ccc2nc(-c3ccccc3)[nH]c2c1	0	0	-	0	0	0
O=C1CC(c2ccco2)CC(O)=C1C=NCCN1CCN(C(=S)Nc2ccccc2)CC1 (stereo not drawn)	51.4	-	0	0	-	0
SMILES	Mcl1 Noxa PPI	Arbovirus anti	Calb biofilm kill	Mcl1 Bid PPI	Bim-Mcl-1	Calpain2 inh
CCc1ccc(S(=O)(=O)NCc2cn3c(C)csc3n2)s1	0	0	-	0	0	100
O=C(O)c1ccc(-n2c(-c3cc(-c4ccco4)[nH]n3)n[nH]c2=S)cc1	0	0	-	0	0	0
O=C(COC(=O)c1cc[n+]([O-])cc1)Nc1ccc(F)c([N+](=O)[O-])c1	0	0	0	0	0	0
CCCCOc1ccc(CSC(CC(=O)O)C(=O)O)cc1 (stereo not drawn)	0	0	-	0	0	0
N#Cc1ccccc1NC(=O)c1ccccc1OCC(=O)NCc1ccco1	0	31	-	0	0	0
O=C1CC2C(=O)NCCN2C(=NC(=O)c2ccc(Cl)cc2)N1 (stereo not drawn)	0	0	0	0	0	92
O=C(Nc1ccc(Cl)c(Cl)c1)OCCNC(=O)c1cccc(Cl)c1	0	0	-	0	0	65
CCn1c(=O)c(C(=O)NCCNCCO)c(O)c2ccccc21	0	0	-	52	0	0
Cc1[nH]c2ccccc2c1CN1CCc2ccccc2C1	-	0	-	51.1	0	0
COc1cc(CC(=O)OCC(=O)N2CC(=O)Nc3ccccc32)cc(OC)c1OC	0	0	0	0	0	0
COc1ccc(/C=N/NC(=O)c2ccc(COc3cccc4cccnc34)cc2)cc1OC	0	0	0	0	0	0
O=C(C1=C[C@@H](c2csc3ccccc23)C[C@@H](OCc2ccc(CO)cc2)O1)N1CCN(Cc2ccccc2)CC1	0	0	0	0	0	0
O=C(Nc1ccccc1N1CCOCC1)c1cccc(NS(=O)(=O)c2ccc(F)c(F)c2)c1	0	0	0	0	0	0
Cc1nnc(NC(=O)C2COc3ccccc3O2)s1 (stereo not drawn)	0	0	-	0	0	0
COc1ccc(-c2noc(-c3cccs3)n2)cc1OC	0	-	0	58	-	0
CC1CCN(C(=S)c2cn(Cc3ccccc3F)c3ccccc23)CC1	0	0	-	0	0	0
c1cncc(-c2nn3c(Cn4nnc5ccccc54)nnc3s2)c1	0	0	-	0	0	0
Cc1cc(NS(=O)(=O)c2ccc(Nc3nc(-c4sc(NC(=O)c5ccccc5)nc4C)cs3)cc2)no1	116.5	0	-	0	0	0
COc1ccc(NC(=O)C(=O)N/N=C/c2cc(C)n(-c3cccc(Cl)c3Cl)c2C)c(OC)c1	0	32	-	0	0	0
COc1cccc(N=c2oc3ccccc3cc2-c2nc3ccccc3[nH]2)c1	0	0	-	56	0	0
C[C@@H](C(=O)Nc1nc2ccc(F)cc2s1)N1C(=O)C2CC=CCC2C1=O (stereo partly drawn)	0	0	0	95	0	0
Cc1noc(NS(=O)(=O)c2ccc(N/C=C\C(=O)c3ccc(Br)cc3)cc2)c1C	0	0	0	0	0	0
NS(=O)(=O)c1ccc(N=Nc2ccc(=O)[nH]c2O)cc1	63	-	0	0	-	0
Nc1c(S(=O)(=O)c2ccccc2)c2nc3ccccc3nc2n1/N=C/c1ccco1	72.7	0	-	0	0	0
CCCCn1c(SCc2nc(N)nc(N3CCCCC3)n2)nc2c1c(=O)n(C)c(=O)n2C	0	0	0	0	0	0
Cn1cccc1/C=N/NC(=O)CSc1nc2ccccc2[nH]1	0	-	0	0	-	0
COc1ccc(-n2cc(-c3ccc(OC(F)F)cc3)[n+]3c2CCCCC3)cc1	0	0	0	90	0	0
Cn1c(=O)n(C)c2cc(/C=N/NC(N)=S)ccc21	0	0	0	0	0	0
